The record followed here is ChEMBL document CHEMBL4616638, “Inhibition of HIV-1 RT activity by a new series of 3-(1,3,4-thiadiazol-2-yl)thiazolidin-4-one derivatives” (Bioorg Med Chem, 2020).

Series [1] in a line: Selectivity index, ratio of CC50 for human MT4 cells to EC50 for antiviral activity againstHIV1 infected in human MT4 cells. To be noted: read-out: Ratio CC50/EC50. Type of series: toxicity, cell-based. The method in brief:
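Ratio CC50/EC50, both from the same 5-day MTT run in MT-4 cells, mock-infected versus HIV-infected (100–300 CCID50) wells.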

The nature of series [2]: Cytotoxicity against human MT4 cells assessed as reduction in cell viability after 5 days by MTT assay. The series is classed as cell-based. The method in brief: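 Mock-infected MT-4 cells (6 × 10^5 cells/ml) run alongside infected wells, receiving serial 5-fold compound dilutions in triplicate. After 5 days, MTT formazan read at 540 and 690 nm, median of three wells. CC50 is the concentration lowering OD540 of mock-infected control by 50%.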
(In general: Tetrazolium assays rely on reduction of a dye to a coloured formazan, in cell work by metabolically active cells.)

The target of series [3] is Human immunodeficiency virus type 1 reverse transcriptase (Human immunodeficiency virus 1, UniProt Q72547). The series can be described thus: Inhibition of wild type recombinant HIV1 reverse transcriptase p66/p51 using poly(rA)/oligo(dT)16 as template/primer measured after 40 mins by picogreen dye-based spectrofluorometric method.
Series [4] deals with Human immunodeficiency virus 1. The series can be described thus: Antiviral activity against HIV1 infected in human MT4 cells assessed as reduction in virus-induced cytopathic effect after 5 days by MTT assay. The series is classed as functional, organism-based. To be noted: Human immunodeficiency virus 1, MT4, 120 h. The method in brief: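 HIV stock at 100–300 CCID50 added to MT-4 cells (6 × 10^5 cells/ml after centrifugation of exponentially growing cells), compounds as serial 5-fold dilutions in triplicate wells. After 5 days, viability read by MTT reduction at 540 and 690 nm, median of three wells. EC50 taken as concentration reducing virus-induced cytopathic effect by 50%.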
(Cytopathic effects are the visible damage that an infection or toxin causes in cultured cells.)

Molecules are shown by their SMILES. Some results are limits rather than exact numbers.

As for `O=C1CSC(c2ccc(Cl)cc2)N1c1n[nH]c(=S)s1` (stereo unspecified), the selectivity ratio in series [1] was less than 1. Moreover, the CC50 (as a rule, the concentration at which the toxic effect on the cells reaches its halfway point) at 120 h in series [2] is 195 µM. The IC50 (commonly the concentration that inhibits the measured activity by half) in series [3] is more than 363 µM. For the same compound, in series [4], the half-maximal effective concentration (EC50) (commonly the concentration at which the effect is half-maximal) was more than 195 µM.
On to `CS(=O)(=O)c1ccc(NC(=O)CSc2nnc(N3C(=O)CSC3c3ccc(Cl)cc3)s2)cc1` (stereo unspecified), for which the selectivity ratio in series [1] is less than 1. For the same compound, in series [2], the CC50 at 120 h was determined as 116 µM. Also, the IC50 in series [3] was 39.4 µM. The EC50 in series [4] was more than 116 µM.
Take `NS(=O)(=O)c1ccc(NC(=O)CSc2nnc(N3C(=O)CSC3c3ccccc3Cl)s2)cc1` (stereo unspecified): the 50% cytotoxic concentration (CC50) at 120 h in series [2] is not below 18.8 µM. In addition, in series [3], the concentration for half-maximal inhibition (IC50) stood at 21.8 µM. For the same compound, the EC50 in series [4] was more than 18.8 µM.
As for `NS(=O)(=O)c1ccc(NC(=O)CSc2nnc(N3C(=O)CSC3c3ccc(Cl)cc3)s2)cc1` (stereo unspecified), the 50% cytotoxic concentration (CC50) at 120 h in series [2] was not below 222 µM. Also, the concentration for half-maximal inhibition (IC50) in series [3] turned out to be 72 µM. For the same compound, in series [4], the EC50 is not below 225 µM.
As for `CS(=O)(=O)c1ccc(NC(=O)CSc2nnc(N3C(=O)CSC3c3cccc(Cl)c3)s2)cc1` (stereo unspecified), the selectivity ratio in series [1] was less than 1. The cytotoxic concentration (CC50) at 120 h in series [2] came out at 113 µM. In addition, the IC50 in series [3] worked out at 15.8 µM. In addition, the EC50 in series [4] was more than 113 µM.
In the case of `O=C1CSC(c2cccc(Cl)c2)N1c1nnc(S)s1` (stereo unspecified), the selectivity ratio in series [1] is less than 1. In addition, the cytotoxic concentration (CC50) at 120 h in series [2] is 238 µM. For the same compound, in series [3], the IC50 is more than 100 µM. Further, in series [4], the EC50 was more than 238 µM.
For the compound `O=C1CSC(c2ccccc2)N1c1nnc(S)s1` (stereo unspecified), the selectivity ratio in series [1] is 13. In series [2], the cytotoxic concentration (CC50) at 120 h was more than 423 µM. Further, the half-maximal inhibitory concentration (IC50) in series [3] was more than 100 µM. In addition, the EC50 in series [4] came out at 32 µM.
Regarding `CS(=O)(=O)c1ccc(NC(=O)CSc2nnc(N3C(=O)CSC3c3ccccc3)s2)cc1` (stereo unspecified), in series [1], the selectivity ratio is less than 1. Also, the CC50 at 120 h in series [2] was found to be 130 µM. The concentration for half-maximal inhibition (IC50) in series [3] stood at 40.6 µM. The EC50 in series [4] is more than 130 µM.
For the compound `NS(=O)(=O)c1ccc(NC(=O)CSc2nnc(N3C(=O)CSC3c3cccc(Cl)c3)s2)cc1` (stereo unspecified), the selectivity ratio in series [1] is less than 1. Moreover, the half-maximal cytotoxic concentration (CC50) at 120 h in series [2] is 118 µM. The IC50 in series [3] turned out to be 19.2 µM. In addition, the 50% effective concentration (EC50) in series [4] is more than 118 µM.
Consider `CS(=O)(=O)c1ccc(NC(=O)CSc2nnc(N3C(=O)CSC3c3ccccc3Cl)s2)cc1` (stereo unspecified), for which the half-maximal cytotoxic concentration (CC50) at 120 h in series [2] is not below 173 µM. Also, in series [3], the IC50 turned out to be 11.8 µM. The concentration for a half-maximal effect (EC50) in series [4] was not below 173 µM.
Take `NS(=O)(=O)c1ccc(NC(=O)CSc2nnc(N3C(=O)CSC3c3ccccc3)s2)cc1` (stereo unspecified): in series [1], the selectivity ratio was less than 1. Further, the cytotoxic concentration (CC50) at 120 h in series [2] is 99.2 µM. The IC50 in series [3] was 30.6 µM. In addition, the concentration giving a half-maximal response (EC50) in series [4] was more than 99.2 µM.
In the case of `O=C1CSC(c2ccccc2Cl)N1c1nnc(S)s1` (stereo unspecified), the selectivity ratio in series [1] was less than 1. In series [2], the CC50 at 120 h is 200 µM. The IC50 in series [3] is more than 100 µM. In addition, the half-maximal effective concentration (EC50) in series [4] was more than 200 µM.
As for `Cc1ccnc2c1NC(=O)c1cccnc1N2C1CC1` [NEVIRAPINE], the 50% cytotoxic concentration (CC50) at 120 h in series [2] was more than 15 µM.
